# Assay results from ChEMBL document CHEMBL1144069, “Cytotoxic activities of hypocretenolides from Leontodon hispidus” (J Nat Prod, 1999).
# Active and inactive are the calls of the source. No cut-off for these calls is given here.
# What was measured:
# OVCAR-3 [1] = assay: Cytotoxicity against human OVCAR-3 cells after 24 hrs by [3H]thymidine incorporation assay; type: functional, cell-based
# Summary of the method: (§1)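 Adherent tumor cells (100 µL at 1 × 10^6 cells/mL) were overlaid with 100 µL of medium containing compound in the 0.25–4.00 µM range (0.1% final DMSO). The medium control had no compound. Cells were incubated for 24, 48 or 72 h at 37 °C and 5% CO2, then pulsed 24 h with 3H-thymidine. They were harvested onto glass filters and counted by liquid scintillation. Three wells per point, on three separate days (n = 9). IC50 was taken graphically.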
# MCF7 [2] = assay: Cytotoxicity against human MCF7 cells after 24 hrs by [3H]thymidine incorporation assay; type: functional, cell-based; summary of the method: as §1
# SW872 [3] = assay: Cytotoxicity against human SW872 cells after 48 hrs by [3H]thymidine incorporation assay; type: functional, cell-based; summary of the method: as §1
# HEp-2 [4] = assay: Cytotoxicity against human HEP2 cells after 24 hrs by [3H]thymidine incorporation assay; type: functional, cell-based; summary of the method: as §1
# [5] = Cytotoxicity against human SK37 cells after 72 hrs by [3H]thymidine incorporation assay; type: functional, cell-based; summary of the method: as §1
# HEp-2 [6] = assay: Cytotoxicity against human HEP2 cells after 72 hrs by [3H]thymidine incorporation assay; type: functional, cell-based; summary of the method: as §1
# A-431 [7] = assay: Cytotoxicity against human A431 cells after 48 hrs by [3H]thymidine incorporation assay; type: functional, cell-based; summary of the method: as §1
# [8] = Antiproliferative activity against CSF and human recombinant erythropoietin-induced human CD34+ cells proliferation assessed as inhibition of CFU-GM formation at 0.5 uM after 18 days by clonogenic assay; design: scale not given: the % may be the effect or the level left
# [9] = Cytotoxicity against human SK MEL28 cells after 72 hrs by [3H]thymidine incorporation assay; type: functional, cell-based; settings: SK-MEL-28; summary of the method: as §1
# [10] = Cytotoxicity against human SK37 cells after 48 hrs by [3H]thymidine incorporation assay; type: functional, cell-based; summary of the method: as §1
# MCF7 [11] = assay: Cytotoxicity against human MCF7 cells after 48 hrs by [3H]thymidine incorporation assay; type: functional, cell-based; summary of the method: as §1
# [12] = Cytotoxicity against human SK MEL28 cells after 48 hrs by [3H]thymidine incorporation assay; type: functional, cell-based; settings: SK-MEL-28; summary of the method: as §1
# [13] = Cytotoxicity against human SK37 cells after 24 hrs by [3H]thymidine incorporation assay; type: functional, cell-based; summary of the method: as §1
# [14] = Antiproliferative activity against CSF and human recombinant erythropoietin-induced human CD34+ cells proliferation assessed as inhibition of CFU-erythroid formation at 0.5 uM after 12 days by clonogenic assay; type: functional, CD34+ cell; design: scale not given: the % may be the effect or the level left
# Summary of the method: (§2)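 Human CD34+ cells were immunomagnetically selected from mononuclear cells, with purity checked by FACS. They were plated at 2 × 10^3 cells/dish in Iscove's 0.8% methylcellulose with 30% FCS. Stimulation used 3 U/mL rhEPO plus 10% agar-stimulated leukocyte-conditioned medium. Final concentrations were 0.25–2.00 µM. Dishes were run in duplicate and repeated once (n = 4). CFU-E and mature BFU-E were scored at 12 days; primitive BFU-E and CFU-GM (>50 cells) at 18 days. IC50 was read graphically.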
# OVCAR-3 [15] = assay: Cytotoxicity against human OVCAR-3 cells after 48 hrs by [3H]thymidine incorporation assay; type: functional, cell-based; summary of the method: as §1
# HL-60 = assay: Cytotoxicity against human HL-60 cells after 5 hrs by MTT assay; type: functional, cell-based; settings: HL-60, 5 h
# Summary of the method: (§3)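 Leukemic cells at 0.5 × 10^6 cells/mL in RPMI were exposed to 0.01–2.00 µM compound (0.1% final DMSO) at 37 °C and 5% CO2. Viability was measured as MTT formazan, dissolved in DMSO and read at 550 and 630 nm. Three wells per point, on three separate days (n = 9). IC50 was taken graphically from per-experiment dose curves.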
# [16] = Antiproliferative activity against CSF and human recombinant erythropoietin-induced human CD34+ cells proliferation assessed as inhibition of BFU-erythroid formation at 0.5 uM after 12 days by clonogenic assay; type: functional, CD34+ cell; design: scale not given: the % may be the effect or the level left; summary of the method: as §2
# OVCAR-3 [17] = assay: Cytotoxicity against human OVCAR-3 cells after 72 hrs by [3H]thymidine incorporation assay; type: functional, cell-based; summary of the method: as §1
# CD34+ cell [18] = assay: (§4) Antiproliferative activity against CSF and human recombinant erythropoietin-induced human CD34+ cells proliferation assessed as inhibition of CFU-erythroid formation after 12 days by clonogenic assay; type: functional; summary of the method: as §2
# [19] = as §4; type: functional, CD34+ cell; summary of the method: as §2
# SW872 [20] = assay: Cytotoxicity against human SW872 cells after 24 hrs by [3H]thymidine incorporation assay; type: functional, cell-based; summary of the method: as §1
# HEp-2 [21] = assay: Cytotoxicity against human HEP2 cells after 48 hrs by [3H]thymidine incorporation assay; type: functional, cell-based; summary of the method: as §1
# SW872 [22] = assay: Cytotoxicity against human SW872 cells after 72 hrs by [3H]thymidine incorporation assay; type: functional, cell-based
# Summary of the method: (§5)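 Adherent tumour cells at 1 × 10^6 cells/mL (100 µL per well) overlaid with an equal volume of medium carrying test substance across 0.25–4.00 µM. Medium-only controls. Incubated 24, 48 or 72 h at 37 °C, 5% CO2, then pulsed 24 h with 3H-thymidine and harvested onto glass filters for scintillation counting. Final DMSO 0.1%. Triplicate wells, three days (n = 9). IC50 read graphically from each experiment's dose curve.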
# CD34+ cell [23] = assay: Antiproliferative activity against CSF and human recombinant erythropoietin-induced human CD34+ cells proliferation assessed as inhibition of BFU-erythroid formation at 1 uM after 12 days by clonogenic assay; type: functional, cell-based; summary of the method: as §2
# MCF7 [24] = assay: Cytotoxicity against human MCF7 cells after 72 hrs by [3H]thymidine incorporation assay; type: functional, cell-based; summary of the method: as §1
# A-431 [25] = assay: Cytotoxicity against human A431 cells after 72 hrs by [3H]thymidine incorporation assay; type: functional, cell-based; summary of the method: as §1
# [26] = Cytotoxicity against human GTB cells after 5 hrs by MTT assay; type: functional, cell-based; summary of the method: as §3
# ZR-75-1 [27] = assay: Cytotoxicity against human ZR-75-1 cells after 48 hrs by [3H]thymidine incorporation assay; type: functional, cell-based; summary of the method: as §5
# CD34+ cell [28] = assay: Antiproliferative activity against CSF and human recombinant erythropoietin-induced human CD34+ cells proliferation assessed as inhibition of BFU-erythroid formation after 12 days by clonogenic assay; type: functional, cell-based; summary of the method: as §2
# CD34+ cell [29] = assay: Antiproliferative activity against CSF and human recombinant erythropoietin-induced human CD34+ cells proliferation assessed as inhibition of CFU-GM formation after 18 days by clonogenic assay
# [30] = Cytotoxicity against human SK MEL28 cells after 24 hrs by [3H]thymidine incorporation assay; type: functional, cell-based; settings: SK-MEL-28; summary of the method: as §1
# ZR-75-1 [31] = assay: Cytotoxicity against human ZR-75-1 cells after 24 hrs by [3H]thymidine incorporation assay; type: functional, cell-based; summary of the method: as §5
# ZR-75-1 [32] = assay: Cytotoxicity against human ZR-75-1 cells after 72 hrs by [3H]thymidine incorporation assay; type: functional, cell-based; summary of the method: as §5
# A-431 [33] = assay: Cytotoxicity against human A431 cells after 24 hrs by [3H]thymidine incorporation assay; type: functional, cell-based; summary of the method: as §1
# CD34+ cell [34] = assay: Antiproliferative activity against CSF and human recombinant erythropoietin-induced human CD34+ cells proliferation assessed as inhibition of CFU-erythroid formation at 1 uM after 12 days by clonogenic assay; type: functional, cell-based; summary of the method: as §2
structure (smiles),measurement,setting,value
C=C(C(=O)O[C@@H]1[C@@H](O)[C@H](O)[C@@H](OCC2=C3C(=O)C=C(C)[C@@]34C[C@@H](CC2)C(=C)C(=O)O4)O[C@H]1CO)[C@@H]1CCC(CO)=C2C(=O)C=C(C)[C@@]2(O)C1,IC50,OVCAR-3 [1],900 nM
same,IC50,MCF7 [2],500 nM
same,IC50,SW872 [3],1400 nM
same,IC50,HEp-2 [4],800 nM
same,IC50,[5],700 nM
same,IC50,HEp-2 [6],600 nM
same,IC50,A-431 [7],700 nM
same,Activity,[8],60%
same,IC50,[9],400 nM
same,IC50,[10],900 nM
same,IC50,MCF7 [11],300 nM
same,IC50,[12],900 nM
same,IC50,[13],1300 nM
same,Activity,[14],60%
same,IC50,OVCAR-3 [15],1000 nM
same,IC50,HL-60,100 nM
same,Activity,[16],60%
same,IC50,OVCAR-3 [17],1000 nM
same,Activity,CD34+ cell [18],Dose-dependent effect
same,IC100,[19],2 µM
same,IC50,SW872 [20],1500 nM
same,IC50,HEp-2 [21],700 nM
same,IC50,SW872 [22],1400 nM
same,Activity,CD34+ cell [23],Active
same,IC50,MCF7 [24],400 nM
same,IC50,A-431 [25],500 nM
same,IC50,[26],70 nM
same,IC50,ZR-75-1 [27],300 nM
same,Activity,CD34+ cell [28],Dose-dependent effect
same,Activity,CD34+ cell [29],Dose-dependent effect
same,IC50,[30],1300 nM
same,IC50,ZR-75-1 [31],300 nM
same,IC50,ZR-75-1 [32],500 nM
same,IC50,A-431 [33],700 nM
same,Activity,CD34+ cell [34],Active
